# Reference: publication PMC10981011 (Synthetic and Systems Biotechnology, 2024)
# Tests used:
# [1] = test system: Mak1 (microbiome-derived acarbose kinase 1); assay: In vitro reaction of Mak1; type: in vitro ADME, human microbiome; details: 10 μM Mak1, 0.5 mM substrate, 2 mM ATP, 30 °C, 2 h
# Procedure, shortened: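 Mak1 expressed in E. coli Origami B (DE3) (1 mM IPTG, 16 °C, 18 h) and purified on Ni-NTA. Reactions used 100 mM Tris-HCl pH 7.0, 10 mM MgCl₂, 2 mM ATP, 10 μM Mak1 and 0.5 mM test compound. They ran at 30 °C for 2 h and were stopped with 2 volumes methanol. Control used heat-inactivated Mak1 (95 °C, 30 min). Phosphorylated product detected by LC-MS on an SB-Aq column.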
# [2] = test system: Apg (acarbose-preferred glucosidase); assay: In vitro reaction of Apg; type: in vitro ADME, Klebsiella grimontii TD1; details: 10 μM Apg, 1 mM substrate, 37 °C, 2 h
structure (smiles),measurement,setting,value
C[C@H]1O[C@H](O[C@H]2[C@H](O)[C@@H](O)[C@@H](O[C@H]3[C@H](O)[C@@H](O)C(O)O[C@@H]3CO)O[C@@H]2CO)[C@H](O)[C@@H](O)[C@@H]1N[C@H]1C=C(CO)[C@@H](O)[C@H](O)[C@H]1O (some centres unmarked) [Acarbose],Phosphorylation by Mak1 (detection of phosphorylated product),[1],catalyzed the conversion of acarbose to O-7-phosphoryl-acarbose
same,Hydrolysis by Apg,[2],completely converted
